Results from ChEMBL document CHEMBL4613280, “Development of Pyrazolo[3,4-d]pyrimidine Kinase Inhibitors as Potential Clinical Candidates for Glioblastoma Multiforme” (ACS Med Chem Lett, 2020).
Activity calls are given as the source filed them. No cut-off for these calls is given here.

Tests used:
Homo sapiens [1] = species: Homo sapiens; experiment: Induction of apoptotic death in human GCE28 cells assessed as nuclear fragmentation at 12.5 uM measured after 48 hrs by Hoechst 33342/propidium iodide staining based fluorescence microscopy analysis; type: functional, cell-based
In short: (§1)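 Cells dosed 48 h with 12.5 μM inhibitor, with 70% ethanol or DMEM (negative) as controls. Nuclei then double-stained with Hoechst 33342 and propidium iodide and examined by fluorescence microscopy.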

[2] = Cytotoxicity against human GIN8 cells derived from invasive region of GBM patient assessed as reduction in cell viability measured after 48 hrs by Prestoblue assay; type: functional, cell-based
In short: (§2)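 Compounds diluted in DMEM containing 10% FBS and applied for 48 h. Viability read by PrestoBlue. IC50 calculated from three independent experiments, mean ± SE. Two-way ANOVA with Dunnett's multiple comparisons test.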

Homo sapiens [3] = species: Homo sapiens; experiment: Induction of apoptotic death in human GIN8 cells assessed as […] at 12.5 uM measured after 48 hrs by Hoechst 33342/propidium iodide staining based fluorescence microscopy analysis; type: functional, cell-based; in short: as §1
Homo sapiens [4] = species: Homo sapiens; experiment: Induction of necrosis in human GIN8 cells assessed as induction of nuclear membrane permeability at 12.5 uM measured after 48 hrs by Hoechst 33342/propidium iodide staining based fluorescence microscopy analysis; type: functional, cell-based; in short: as §1
[5] = Cytotoxicity against human GIN28 cells derived from invasive region of GBM patient assessed as reduction in cell viability measured after 48 hrs by Prestoblue assay; type: functional, cell-based; in short: as §2
Homo sapiens [6] = species: Homo sapiens; experiment: Cytotoxicity against human GIN8 cells assessed as reduction in cell viability at 5 ug/ml measured after 48 hrs using PVPVA-formulated compound by Prestoblue assay; type: functional, cell-based
In short: (§3)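 Inhibitor either dissolved in DMSO, inkjet-printed into polymer, or suspended in PBS, then diluted in DMEM. Polymer-alone and untreated controls included. Viability read by PrestoBlue after 48 h, mean ± SD.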

Homo sapiens [7] = species: Homo sapiens; experiment: Induction of apoptotic death in human GCE28 cells assessed as presence of apoptotic bodies at 12.5 uM measured after 48 hrs by Hoechst 33342/propidium iodide staining based fluorescence microscopy analysis; type: functional, cell-based; in short: as §1
Homo sapiens [8] = species: Homo sapiens; experiment: Cytotoxicity against human GIN28 cells assessed as reduction in cell viability at 5 ug/ml measured after 48 hrs using PVPVA-formulated compound by Prestoblue assay; type: functional, cell-based; in short: as §3
Homo sapiens [9] = species: Homo sapiens; experiment: Induction of apoptotic death in human GIN8 cells assessed as nuclear fragmentation at 12.5 uM measured after 48 hrs by Hoechst 33342/propidium iodide staining based fluorescence microscopy analysis; type: functional, cell-based; in short: as §1
Homo sapiens [10] = species: Homo sapiens; experiment: Cytotoxicity against human GIN8 cells assessed as cell viability at 5 ug/ml measured after 48 hrs using compound suspended in PBS by Prestoblue assay; type: functional, cell-based; in short: as §3
Homo sapiens [11] = species: Homo sapiens; experiment: Cytotoxicity against human GIN8 cells assessed as reduction in cell viability at 5 ug/ml measured after 48 hrs using Tween 80-formulated compound by Prestoblue assay; type: functional, cell-based; in short: as §3
Homo sapiens [12] = species: Homo sapiens; experiment: Cytotoxicity against human GIN28 cells assessed as reduction in cell viability at 5 ug/ml measured after 48 hrs using Tween 80-formulated compound by Prestoblue assay; type: functional, cell-based; in short: as §3
Homo sapiens [13] = species: Homo sapiens; experiment: Induction of apoptosis in human GCE28 cells assessed as increase in caspase 3/7 activation at 12.5 uM measured after 48 hrs by CellEvent caspase 3/7 probe based fluorescence analysis; type: functional, cell-based
In short: (§4)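 Cells exposed 48 h to compounds diluted in 10% FBS DMEM. Activated caspase-3/7 detected with the CellEvent probe. Staurosporine 10.0 μM served as reference inducer. Mean ± SEM (n = 3). Two-way ANOVA with Dunnett's test.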

Homo sapiens [14] = species: Homo sapiens; experiment: Induction of apoptosis in human GIN8 cells assessed as increase in caspase 3/7 activation at 12.5 uM measured after 48 hrs by CellEvent caspase 3/7 probe based fluorescence analysis; type: functional, cell-based; in short: as §4
Homo sapiens [15] = species: Homo sapiens; experiment: Induction of apoptotic death in human GIN28 cells assessed as presence of apoptotic bodies at 12.5 uM measured after 48 hrs by Hoechst 33342/propidium iodide staining based fluorescence microscopy analysis; type: functional, cell-based; in short: as §1
Homo sapiens [16] = species: Homo sapiens; experiment: Cytotoxicity against human GCE28 cells assessed as reduction in cell viability at 5 ug/ml measured after 48 hrs using Tween 80-formulated compound by Prestoblue assay; type: functional, cell-based; in short: as §3
Homo sapiens [17] = species: Homo sapiens; experiment: Induction of apoptosis in human GIN28 cells assessed as increase in caspase 3/7 activation at 12.5 uM measured after 48 hrs by CellEvent caspase 3/7 probe based fluorescence analysis; type: functional, cell-based; in short: as §4
[18] = Additive cytotoxicity against human GIN28 cells assessed as combination index measured after 48 hrs in presence of 2-[[4-(2-phenylethylamino)-1-[styryl]pyrazolo[3,4-d]pyrimidin-6-yl]amino]ethanol by Chou-Talalay assay; type: functional
In short: (§5)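 Each drug pair dosed at a 1:1 molar ratio on the GBM lines and incubated 48 h. CI computed from three independent IC50 experiments (n = 3), reported as mean ± SD.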

Homo sapiens [19] = species: Homo sapiens; experiment: Cytotoxicity against human GIN8 cells assessed as reduction in cell viability at 5 ug/ml measured after 48 hrs using compound dissolved in DMSO by Prestoblue assay; type: functional, cell-based; in short: as §3
[20] = Additive cytotoxicity against human GIN8 cells assessed as combination index measured after 48 hrs in presence of 2-[[4-(2-phenylethylamino)-1-[styryl]pyrazolo[3,4-d]pyrimidin-6-yl]amino]ethanol by Chou-Talalay assay; type: functional; in short: as §5
Homo sapiens [21] = species: Homo sapiens; experiment: Cytotoxicity against human GCE28 cells assessed as reduction in cell viability at 5 ug/ml measured after 48 hrs using Pluronic-F68-formulated compound by Prestoblue assay; type: functional, cell-based; in short: as §3
Homo sapiens [22] = species: Homo sapiens; experiment: Cytotoxicity against human GIN8 cells assessed as reduction in cell viability at 5 ug/ml measured after 48 hrs using Pluronic-F68-formulated compound by Prestoblue assay; type: functional, cell-based; in short: as §3
Homo sapiens [23] = species: Homo sapiens; experiment: Cytotoxicity against human GCE28 cells assessed as cell viability at 5 ug/ml measured after 48 hrs using compound suspended in PBS by Prestoblue assay; type: functional, cell-based; in short: as §3
[24] = Apparent water solubility of the compound in PBS formulated with 900 ug/ml polymer PVPVA at 100 ug/ml by UV-Visible spectral analysis; type: physicochemical; conditions: buffer
Homo sapiens [25] = species: Homo sapiens; experiment: Induction of apoptotic death in human GIN8 cells assessed as presence of apoptotic bodies at 12.5 uM measured after 48 hrs by Hoechst 33342/propidium iodide staining based fluorescence microscopy analysis; type: functional, cell-based; in short: as §1
[26] = Synergistic cytotoxicity against human GIN28 cells assessed as combination index measured after 48 hrs in presence of 3-(4-chlorophenyl)-1-(2-chloro-2-phenylethyl)pyrazolo[3,4-d]pyrimidin-4-amine by Chou-Talalay assay; type: functional; in short: as §5
Homo sapiens [27] = species: Homo sapiens; experiment: Induction of apoptotic death in human GIN28 cells assessed as nuclear fragmentation at 12.5 uM measured after 48 hrs by Hoechst 33342/propidium iodide staining based fluorescence microscopy analysis; type: functional, cell-based; in short: as §1
Homo sapiens [28] = species: Homo sapiens; experiment: Cytotoxicity against human GIN28 cells assessed as reduction in cell viability at 5 ug/ml measured after 48 hrs using Pluronic-F68-formulated compound by Prestoblue assay; type: functional, cell-based; in short: as §3
[29] = Cytotoxicity against human GCE28 cells derived from central tumor core of GBM patient assessed as reduction in cell viability measured after 48 hrs by Prestoblue assay; type: functional, cell-based; in short: as §2
[30] = Synergistic cytotoxicity against human GIN8 cells assessed as combination index measured after 48 hrs in presence of 3-(4-chlorophenyl)-1-(2-chloro-2-phenylethyl)pyrazolo[3,4-d]pyrimidin-4-amine by Chou-Talalay assay; type: functional
In short: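 Two kinase inhibitors were combined at a 1:1 molar ratio, diluted in DMEM with 10% FBS, and incubated with the GBM cells for 48 h. Viability was read by PrestoBlue. Combination index values were calculated from three independent IC50 experiments (n = 3) and are reported as mean ± SD.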

Homo sapiens [31] = species: Homo sapiens; experiment: Cytotoxicity against human GIN28 cells assessed as cell viability at 5 ug/ml measured after 48 hrs using compound suspended in PBS by Prestoblue assay; type: functional, cell-based; in short: as §3
Homo sapiens [32] = species: Homo sapiens; experiment: Cytotoxicity against human GCE28 cells assessed as reduction in cell viability at 5 ug/ml measured after 48 hrs using compound dissolved in DMSO by Prestoblue assay; type: functional, cell-based; in short: as §3
Homo sapiens [33] = species: Homo sapiens; experiment: Induction of apoptotic death in human GIN28 cells assessed as […] at 12.5 uM measured after 48 hrs by Hoechst 33342/propidium iodide staining based fluorescence microscopy analysis; type: functional, cell-based; in short: as §1
[34] = Synergistic cytotoxicity against human GCE28 cells assessed as combination index measured after 48 hrs in presence of 3-(4-chlorophenyl)-1-(2-chloro-2-phenylethyl)pyrazolo[3,4-d]pyrimidin-4-amine by Chou-Talalay assay; type: functional; in short: as §5
Homo sapiens [35] = species: Homo sapiens; experiment: Induction of apoptotic death in human GCE28 cells assessed as […] at 12.5 uM measured after 48 hrs by Hoechst 33342/propidium iodide staining based fluorescence microscopy analysis; type: functional, cell-based; in short: as §1
Homo sapiens [36] = species: Homo sapiens; experiment: Cytotoxicity against human GCE28 cells assessed as reduction in cell viability at 5 ug/ml measured after 48 hrs using PVPVA-formulated compound by Prestoblue assay; type: functional, cell-based; in short: as §3
[37] = Apparent water solubility of the compound in PBS formulated with 900 ug/ml polymer Tween 80 at 100 ug/ml by UV-Visible spectral analysis; type: physicochemical; conditions: buffer
Homo sapiens [38] = species: Homo sapiens; experiment: Induction of necrosis in human GCE28 cells assessed as induction of nuclear membrane permeability at 12.5 uM measured after 48 hrs by Hoechst 33342/propidium iodide staining based fluorescence microscopy analysis; type: functional, cell-based; in short: as §1
[39] = Apparent water solubility of the compound in PBS formulated with 900 ug/ml of polymer Pluronic F-68 at 100 ug/ml by UV-Visible spectral analysis; type: physicochemical; conditions: buffer
Homo sapiens [40] = species: Homo sapiens; experiment: Cytotoxicity against human GIN28 cells assessed as reduction in cell viability at 5 ug/ml measured after 48 hrs using compound dissolved in DMSO by Prestoblue assay; type: functional, cell-based; in short: as §3
[41] = Additive cytotoxicity against human GCE28 cells assessed as combination index measured after 48 hrs in presence of 2-[[4-(2-phenylethylamino)-1-[styryl]pyrazolo[3,4-d]pyrimidin-6-yl]amino]ethanol by Chou-Talalay assay; type: functional; in short: as §5
Homo sapiens [42] = species: Homo sapiens; experiment: Induction of necrosis in human GIN28 cells assessed as induction of nuclear membrane permeability at 12.5 uM measured after 48 hrs by Hoechst 33342/propidium iodide staining based fluorescence microscopy analysis; type: functional, cell-based; in short: as §1

For ClC(Cn1ncc2c(Nc3cccc(Br)c3)nc(SCCN3CCOCC3)nc21)c1ccccc1 (configuration not stated), the Activity (Homo sapiens [1]) was “Active”, the IC50 [2] was 11.2 µM and the Activity (Homo sapiens [3]) was “Active”. For the same molecule, the Activity (Homo sapiens [4]) was “inactive”, the IC50 [5] was 7.7 µM and the Activity (Homo sapiens [6]) was “Active”. For the same molecule, the Activity (Homo sapiens [7]) was “Active”, the Activity (Homo sapiens [8]) was “Active” and the Activity (Homo sapiens [9]) was “Active”. The Activity (Homo sapiens [10]) was “inactive”, the Activity (Homo sapiens [11]) was “Active” and the Activity (Homo sapiens [12]) was “Active”. For the same molecule, the Activity (Homo sapiens [13]) was “Active”, the Activity (Homo sapiens [14]) was “Active” and the Activity (Homo sapiens [15]) was “Active”. For the same molecule, the Activity (Homo sapiens [16]) was “Active”, the Activity (Homo sapiens [17]) was “Active” and the CI [18] was 0.9. The Activity (Homo sapiens [19]) was “Active”, the CI [20] was 0.99 and the Activity (Homo sapiens [21]) was “Active”. The Activity (Homo sapiens [22]) was “Active”, the Activity (Homo sapiens [23]) was “inactive” and the solubility [24] was “Soluble”. For the same molecule, the Activity (Homo sapiens [25]) was “Active”, the CI [26] was 0.76 and the Activity (Homo sapiens [27]) was “Active”. For the same molecule, the Activity (Homo sapiens [28]) was “Active”, the IC50 [29] was 7.2 µM and the CI [30] was 0.53. The Activity (Homo sapiens [31]) was “inactive”, the Activity (Homo sapiens [32]) was “Active” and the Activity (Homo sapiens [33]) was “Active”. For the same molecule, the CI [34] was 0.88, the Activity (Homo sapiens [35]) was “Active” and the Activity (Homo sapiens [36]) was “Active”. The solubility [37] was “Soluble”, the Activity (Homo sapiens [38]) was “inactive” and the solubility [39] was “Soluble”. The Activity (Homo sapiens [40]) was “Active”, the CI [41] was 0.97 and the Activity (Homo sapiens [42]) was “inactive”.
